Assay results of several laboratories.
Lines come from different studies, so protocols differ.

Cn1cc(-c2ccc(S(=O)(=O)[C@@H]3C[C@@H](C(=O)NC4(C#N)CC4)N(C(=O)C4(C(F)(F)F)CC4)C3)c(C(F)(F)F)c2)cn1 — Tmax (human, plasma; oral, 100 mg, single dose, fasted, healthy volunteers): 4 h
C[C@@]1(c2cc(NC(=O)c3ccc(C#N)cn3)ccc2F)C=CSC(N)=N1 — Tmax (human, plasma; oral, 3 mg, single dose): 1.25 h
Cc1nc(NC(=O)N2CCC[C@H]2C(N)=O)sc1-c1ccnc(C(C)(C)C(F)(F)F)c1 — Tmax (human, plasma; oral, 400 mg, patients): 2 h
C[C@@H](Nc1cc(F)cc(F)c1)c1cc(C(=O)N(C)C)cc2c(=O)cc(N3CCOCC3)oc12 — Tmax (human, plasma; oral, 60 mg, single dose, patients): 1.27 h
CS(=O)(=O)CCC#N — Tmax (human, plasma; oral, 100 mg, single dose, fasted): 2 h
CCc1nc2c(C)cc(N3CCN(CC(=O)N4CC(O)C4)CC3)cn2c1N(C)c1nc(-c2ccc(F)cc2)c(C#N)s1 — Tmax (human, plasma; oral, 20 mg, fed, healthy volunteers): 1 h
CC(C)(Sc1ccncc1-c1ccc(C#N)c2ccccc12)C(=O)O — Tmax (male human, plasma; oral, 1 mg, multiple doses, once daily): 0.5 h
CO[C@@H]1[C@H](OC(=O)N2CC(CCN3CCOCC3)C2)CC[C@]2(CO2)[C@H]1[C@@]1(C)O[C@@H]1CC=C(C)C — Tmax (human, plasma; subcutaneous, 2.4 mg, single dose, healthy volunteers): 0.25 h
NS(=O)(=O)NCCNc1nonc1C(=NO)Nc1ccc(F)c(Br)c1 — Tmax (human, plasma; oral, 300 mg, multiple doses, twice daily, steady state, patients): 2 h
COc1cc(N2CCC(N3CCN(C)CC3)CC2)ccc1Nc1ncnc(Nc2ccccc2S(=O)(=O)C(C)C)n1 — Tmax (human, plasma; oral, 50 mg, multiple doses, patients): 2.99 h
CCc1nc(C(N)=O)c(Nc2ccc(N3CCC(N4CCN(C)CC4)CC3)c(OC)c2)nc1NC1CCOCC1 — Tmax (human, plasma; oral, 80 mg, multiple doses, patients): 4.03 h
C=CC(=O)N(C)CCOc1c(N)ncnc1-c1cc(F)cc(NC(=O)c2ccc(C3CC3)cc2F)c1C — Tmax (human, blood; oral, 5 mg, single dose, healthy volunteers): 0.52 h
CC(C)n1cc(C#N)c2cc(-n3cc(C(=O)O)cn3)ccc21 — Tmax (human, plasma; oral, 600 mg, multiple doses, once daily, steady state): 3.5 h
COc1ccc([C@@H]2CN(C(=O)[C@@H](O)CO)C[C@@]2(C)[C@@H](C)O)cc1OC1CN(c2ccc(C)cn2)C1 — Tmax (human, plasma; oral, 0.5 mg, single dose, healthy volunteers): 1.5 h
c1cnc2ccc(Nc3nc(NC4CC4)c4nc[nH]c4n3)cc2c1 — Tmax (human, plasma; oral, 50 mg/m², patients): 5 h
CC(C)(O)c1ccccc1-c1ccc2[nH]c(/C=C/c3ccc(C(F)(F)F)cc3)nc2c1 — Tmax (male human, plasma; oral, 225 mg, single dose, fasted): 2.02 h
CCO[C@H]1CCN(Cc2c(OC)cc(C)c3[nH]ccc23)[C@H](c2ccc(C(=O)O)cc2)C1 — Tmax (human, plasma; oral, 25 mg, multiple doses, twice daily, patients): 2 h
C#C[C@]1(COP(=O)(O)OP(=O)(O)OP(=O)(O)O)O[C@@H](n2cnc3c(N)nc(F)nc32)C[C@@H]1O — Tmax (human, plasma; oral, 30 mg, single dose): 24 h
